SKKanGAS inh: S. pyogenes SKKanGAS growth inhibitors in kanamycin, primary screen, streptokinase expression inhibitor project, SKKanGAS strain, BacTiter-Glo luminescence. 6 h. inhibition, % at 7.5 µM. hit rate 1.3% among 300,000. AID 1662, 2009;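 active = mean replicate score, as percent of positive control median, at least 50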;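 also: strain carries kanamycin resistance gene driven by streptokinase promoter and grows in 40 µg/ml kanamycin; loss of luminescence reflects streptokinase promoter inhibition or plain growth inhibition; 0% = median of DMSO wells and 100% = positive control at its reference dose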
Mdm2-MdmX inh: inhibitors of human Mdm2-MdmX association, primary screen, cell-based, luminescence, split luciferase, SaOS-2, uHTS; Protein Mdm4 (Homo sapiens) + E3 ubiquitin-protein ligase Mdm2 (Homo sapiens), …; SaOS-2 split-luciferase Mdm2/MdmX complementation; inhibition, % at 8 µM; hit rate 3% among 330,000;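 active = inhibition of at least 50% at 8 µM in the primary screen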
Target sequence (O15151 whole entry, looked up): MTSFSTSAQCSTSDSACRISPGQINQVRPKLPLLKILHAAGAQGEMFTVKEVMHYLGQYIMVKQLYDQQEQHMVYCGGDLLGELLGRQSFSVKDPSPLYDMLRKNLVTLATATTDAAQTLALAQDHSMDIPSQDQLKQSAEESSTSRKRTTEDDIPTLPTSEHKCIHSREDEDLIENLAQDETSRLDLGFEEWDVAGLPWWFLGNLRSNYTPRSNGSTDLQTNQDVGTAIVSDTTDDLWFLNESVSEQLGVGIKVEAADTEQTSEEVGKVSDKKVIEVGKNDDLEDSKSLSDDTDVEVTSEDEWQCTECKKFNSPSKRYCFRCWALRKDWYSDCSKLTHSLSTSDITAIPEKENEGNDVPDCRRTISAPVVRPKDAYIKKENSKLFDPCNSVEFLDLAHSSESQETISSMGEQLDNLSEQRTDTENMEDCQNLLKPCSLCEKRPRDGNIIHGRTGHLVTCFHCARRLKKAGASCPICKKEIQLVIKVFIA
Target sequence (Q00987 whole entry, looked up): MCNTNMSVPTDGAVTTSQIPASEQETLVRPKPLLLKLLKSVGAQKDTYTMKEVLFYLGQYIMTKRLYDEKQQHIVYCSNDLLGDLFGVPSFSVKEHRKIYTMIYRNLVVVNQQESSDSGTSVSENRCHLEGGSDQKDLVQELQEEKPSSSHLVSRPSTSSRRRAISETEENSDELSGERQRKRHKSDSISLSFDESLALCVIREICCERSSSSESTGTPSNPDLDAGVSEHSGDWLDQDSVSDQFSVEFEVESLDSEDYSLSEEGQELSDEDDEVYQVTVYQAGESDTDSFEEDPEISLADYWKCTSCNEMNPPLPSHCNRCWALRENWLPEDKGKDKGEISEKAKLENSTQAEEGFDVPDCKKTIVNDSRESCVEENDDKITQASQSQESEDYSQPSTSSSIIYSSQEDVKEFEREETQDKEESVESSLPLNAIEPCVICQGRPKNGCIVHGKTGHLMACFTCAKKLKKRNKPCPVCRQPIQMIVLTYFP
Beta cell apopt: inhibitors of cytokine-induced beta cell apoptosis, primary screen, luminescence. hit rate 0.8% among 300,000. protection from apoptosis, % (no concentration beside the values). INS-1E cytokine-induced death, ATP luminescence, 48 h; percent of positive-control rescue, neutral wells zero;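 active = Every replicate reaches about 75%, or at least half do and their mean reaches it too, limit read from the data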;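 also: 0% = cytokine-treated negative control wells and 100% = positive control rescue; higher means more ATP so stronger rescue from cytokine killing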
L major viab: Leishmania major promastigote growth inhibition, primary screen; Leishmania major promastigotes, resazurin fluorescence viability; inhibition, % at 10 µM; hit rate 9% among 200,000; AID 1063, 2008; in the data active = inhibition above about 50%;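 also: promastigotes grown with compound for 44 hours at 28 °C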
T cruzi inh: inhibitors of intracellular T. cruzi growth, primary screen, luminescence, NIH3T3 host cells. hit rate 1.4% among 300,000. T. cruzi beta-gal in NIH3T3, 90 h. AID 1885, 2009. inhibition, % (test concentration not listed);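 active = mean inhibition across valid replicates above about 55%, limit read from the data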;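 also: signal also drops with host cell toxicity which is not excluded here; 0% = plate median of DMSO wells and 100% = zero luminescence signal; higher percent means less beta-gal luminescence so fewer parasites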
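System – NIH/3T3 host cells with β-galactosidase reporter T. cruzi · Doses – single 50 nL compound addition per well in DMSO · Reagent – 5000 T. cruzi trypomastigotes/well · Medium – Low-serum DMEM with 2% FBS · Timing – ≥90 h infection period, 3 h prior cell attachment · Evaluation – parasite load inhibition, % · Technique – GalScreen luminescence, 60 min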
CSC inhib: cancer stem cell viability inhibitors, primary screen, luminescence. cancer stem cell-like cells viability. inhibition, % at 7.5 µM. hit rate 1.1% among 300,000. AID 2717, 2010; in the data active = inhibition above about 75%; tested in HMLE shEcad cells
Active calls of the source: *; ? = inconclusive; . = not tested or not shown. Only some compounds are listed: those with a hit (about 9.4% of all), similar ones and a draw of the others.

SMILES | SKKanGAS inh | Mdm2-MdmX inh | Beta cell apopt | L major viab | T cruzi inh | CSC inhib
Cc1ccc(/C=C/c2ccc3cccc(O)c3n2)s1 | 76.0* | -96.8 | 9.3 | . | 5.5 | 39.5
CC1(C)Oc2cc(N)c([N+](=O)[O-])cc2O1 | 8.7 | 5.2 | -3.0 | -0.4 | 3.3 | -4.6
COc1ccc(CC2(CO)CCN(Cc3cnn(-c4ccc(F)cc4)c3)CC2)cc1 | -12.4 | 9.0 | 3.9 | 84.1* | 36.7 | 34.8
O=C1Nc2cc(C(=O)N3CCN(c4ccccn4)CC3)ccc2S/C1=C\c1ccccc1 | 53.3* | 18.4 | -3.1 | . | 0.3 | 6.1
C(=N\Nc1nc(N2CCCCCC2)nc(N2CCCCCC2)n1)/c1ccccc1 | 69.3* | 6.9 | 9.6 | 61.0* | 43.9 | .
CCCCn1c(=O)[nH]c(=O)c2c1nc(-c1ccc3ccccc3c1)n2CC | 25.7 | 24.3 | -1.8 | 7.1 | 25.5 | 6.8
CN(/N=C/c1ccc(C(C)(C)C)cc1)C1=NCCN1 | -3.7 | 25.5 | 1.4 | 56.3* | 33.9 | 12.4
Cc1ccc(C(=O)/C=C\C(=O)c2ccc(C)cc2)cc1 | 56.4* | . | -5.8 | 100.5* | 70.8* | 9.6
COc1cc2nc(N(CCCN(C)C)C(=O)c3ccc(S(=O)(=O)N4CCc5ccccc5C4)cc3)sc2cc1OC | -5.6 | 29.8 | . | . | 56.7* | -4.9
O=c1cc(CN2CCN(S(=O)(=O)c3cccc(Cl)c3)CC2)c2ccc(O)cc2o1 | . | -15.7 | 5.9 | . | . | 36.9
COCCCn1c(=N)c(C(N)=S)cc2c(=O)n3cccc(C)c3nc21 | -11.3 | -1.7 | 9.1 | . | 68.0* | 1.2
Cc1cc(CN2CCN(CCC#N)CC2)c(O)c(C2(C)CCCCC2)c1 | 26.2 | 7.5 | 7.0 | 22.3 | 54.9* | -21.1
CN(C)c1ncc(C2=C(Cl)C(=O)C(N3CCCC3)=C(Cl)C2=O)s1 | 76.6* | -17.4 | -13.3 | 33.1 | 20.4 | 4.2
CC(C)Sc1cc(N2CCCC2)nc(-c2ccccc2Cl)n1 | -10.8 | -16.1 | 1.4 | 11.8 | 19.7 | 9.4
NC(=O)C1CCN(CCC(=O)Nc2ccc3c(c2)CCC3)CC1 | -2.4 | -16.3 | 5.2 | 79.7* | -7.1 | .
Cc1ccc(C)c(S(=O)(=O)N2CCCC2CNC(=O)C(=O)NC2CCCC2)c1 (stereo unspecified) | -3.8 | 5.1 | -3.2 | . | 6.8 | -10.8
CCOCCCN(C(=O)Cn1nnc(-c2ccc(OC)c(OC)c2)n1)C(C(=O)NCC1CCCO1)c1ccc(F)cc1 (stereo unspecified) | 3.0 | -2.9 | -7.8 | . | -1.9 | -9.5
CCOc1ccc(C(=O)C[n+]2cccc3cc(C)ccc32)cc1 | 0.7 | 13.1 | -28.6 | . | 67.8* | -2.9
CCOC(=O)c1ccc(NC(=O)CCS(=O)(=O)Cc2ccccc2)cc1 | 1.2 | -4.5 | 0.6 | . | -14.9 | 1.8
Cn1cc(CN2CCN(Cc3ccc4c(c3)OCO4)CC2)c(-c2ccccc2F)n1 | -12.9 | 6.2 | 0.4 | 60.4* | 6.9 | -7.0
Cc1sc(N/N=C/C=C/c2ccccc2)nc1-c1ccccc1 | 5.7 | -1.3 | 0.4 | 12.6 | 55.4* | 12.2
Cc1[nH]c2ccc(F)cc2c1CCN(Cc1ccncc1)C(=S)Nc1ccc(F)cc1 | 13.6 | -8.1 | . | 99.0* | 48.7 | 4.6
Oc1ccc(N=Cc2ccc(O)c(O)c2)cc1 | 20.4 | 25.2 | . | 100.0* | -17.2 | 2.8
Cc1[nH]c2ccc(F)cc2c1CCN(Cc1cccnc1)C(=S)Nc1cccc(F)c1 | 6.0 | 19.3 | -0.4 | 100.3* | 64.7* | -4.1
COC(=O)c1ccccc1OCCCN(C)C | -5.0 | -13.4 | -6.3 | -3.4 | -17.3 | .
SMILES | SKKanGAS inh | Mdm2-MdmX inh | Beta cell apopt | L major viab | T cruzi inh | CSC inhib
c1ccc(-c2ccccc2OCCOCCN2CCOCC2)cc1 | -7.5 | 0.2 | 0.6 | . | -9.3 | 20.5
CC(=O)Nc1ccc(S(=O)(=O)NC2=C(N3CCN(c4ccc(F)cc4)CC3)C(=O)c3ccccc3C2=O)cc1 | 25.4 | 45.2 | 84.7* | 60.8* | -22.9 | 39.5
Cn1c(N)c(C(=O)CNC2CCCCC2)c(=O)n(C)c1=O | -0.6 | 29.4 | -7.7 | . | -1.3 | -1.7
O=C(Cn1sc2ccccc2c1=O)N1CCN(C(=O)c2ccco2)CC1 | 0.5 | -6.1 | -4.0 | . | -7.6 | -16.3
O=C(O)c1ccc(NS(=O)(=O)c2cc(Cl)ccc2Cl)cc1 | 4.6 | 8.6 | -5.9 | 94.5* | 12.9 | -2.0
Cc1ccc(S(=O)(=O)N2CCN(C(=O)C3CCN(C(=O)c4ccccc4C)CC3)CC2)cc1C | -3.3 | 2.1 | 15.1 | 12.2 | 7.1 | 6.4
COC(=O)c1ccc(NC(=S)NNC(=O)CC(C)C)cc1 | 3.7 | -6.5 | -0.8 | -5.2 | -15.9 | -9.7
Cc1ccsc1/C=N/NC(=O)Cc1ccc(Cl)cc1 | -10.2 | -8.8 | -3.6 | . | -2.1 | -6.4
COc1ccc(CCNC(=O)CSc2nnc(C(C)N(C)C)n2Cc2ccccc2)cc1OC (stereo unspecified) | -0.6 | -2.1 | -5.3 | 3.8 | 1.6 | -10.8
COc1ccc(/C=N/Nc2nc(Nc3ccccc3)nc(N3CCCCC3)n2)c(OC)c1 | 19.2 | 11.1 | 6.1 | 99.5* | 51.4 | -2.3
Cc1ccccc1CN(C)CC(=O)Nc1ccccc1Oc1ccccc1 | 3.3 | 7.6 | -3.9 | -1.2 | 36.9 | .
O=C(Nc1ccc(S(=O)(=O)NC2=NCCCCC2)cc1)c1cccs1 | . | -11.5 | -3.6 | . | . | -15.7
N#Cc1c(-c2ccccc2)nc(SCc2cccc(Cl)c2)[nH]c1=O | ? | 0.4 | -6.0 | . | -1.2 | 107.4*
CN(C)c1nc(NCc2ccccc2)nc(N/N=C/c2cccc(Br)c2)n1 | -5.3 | 16.6 | 43.7 | 51.6* | 37.3 | 2.6
CN(Cc1ccccc1)CC(O)COc1ccc(CNCc2cccnc2)cc1 (stereo unspecified) | 3.5 | 29.8 | -8.0 | 80.9* | 19.0 | -10.8
CCOC(=O)c1c(C)c(-c2ccccc2)n(CC(=O)NCCC(C)C)c1C | 2.9 | 21.6 | 0.9 | -6.7 | 28.3 | 5.2
COc1ccc(/C=C2\NC(=O)C(C=NCc3ccccc3)=C2O)cc1 | -5.8 | 10.9 | . | 57.9* | -1.3 | 54.0
O=C(CSc1ccc(Br)cc1)NC1CCCCCC1 | . | -24.2 | -0.9 | . | . | 4.5
Cc1ccc(NC(=O)CCC(=O)N/N=C/c2cc([N+](=O)[O-])ccc2O)cc1 | 3.5 | 14.2 | 5.7 | 35.8 | -7.5 | 18.3
C=CCN(c1ccccc1)S(=O)(=O)c1cccc2cccnc12 | -6.6 | 20.2 | -2.1 | . | -8.1 | 2.4

Compound activity from PubChem.
